Source: ChEMBL document CHEMBL1955761, “Privileged scaffolds or promiscuous binders: a comparative study on rhodanines and related heterocycles in medicinal chemistry” (J Med Chem, 2012)
Calls of active or inactive are those of the source.

How the values were obtained:
[1] = system: Dengue virus; test: Inhibition of Dengue virus NS2B-NS3 protease using Abz-NleKRRS-3-(NO2)Y as substrate at 50 uM preincubated for 15 mins measured every sec for 15 mins by fluorimetric analysis
[2] = target: Prothrombin (Bos taurus) (UniProt P00735); test: Inhibition of bovine plasma thrombin using Boc-Val-Pro-Arg-AMC as substrate at 25 uM preincubated for 15 mins measured after 10 mins by fluorimetric assay
Procedure, shortened: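 Purchased bovine plasma thrombin at 10 nM final, preincubated 15 min with 25 μM inhibitor; reaction started with 50 μM substrate. Buffer 50 mM Tris-HCl pH 7.5, 150 mM NaCl, 0.05% Tween 20. Triplicate, averaged.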

[3] = system: Escherichia coli; test: Inhibition of Escherichia coli MurA using PEP as substrate assessed as inorganic phosphate release at 25 uM preincubated for 10 mins measured after 60 mins […]
[4] = system: Escherichia coli; test: Inhibition of Escherichia coli MetAP at 10 uM after 15 mins by fluorescence analysis

Row | inhibition [1] | inhibition [2] | inhibition [3] | inhibition [4] | SMILES
1 | 30% | 18% | 16% | 20% | O=C1NC(=S)N/C1=C\C1CCCCC1
2 | 50% | 22% | 21% | inactive | O=C1NC(=S)S/C1=C\c1ccc(Br)s1
3 | 43% | 20% | 50% | 42% | C/C(=C1/NC(=S)NC1=O)c1cccs1
4 | 47% | 34% | 24% | inactive | O=C1NC(=S)S/C1=C\c1ccc(O)cc1
5 | 35% | 19% | 15% | 13% | O=C1NC(=S)N/C1=C\c1ccc([N+](=O)[O-])cc1
6 | 36% | inactive | inactive | 46% | O=C1NC(=O)/C(=C/c2ccc3ccccc3c2)N1
7 | 41% | 20% | 22% | 15% | O=C1NC(=S)N/C1=C\c1ccc(Cl)cc1Cl
8 | 46% | 23% | 15% | inactive | O=C1NC(=S)S/C1=C\c1ccc(Cl)cc1Cl
9 | 15% | 29% | inactive | 12% | O=C1NC(=O)/C(=C/c2ccccn2)S1
10 | 31% | 14% | inactive | 15% | Cc1ccc(/C=C2\NC(=S)NC2=O)cc1
11 | 36% | 23% | 46% | 86% | O=C1NC(=S)N/C1=C\c1ccc(O)c(O)c1
12 | 42% | 29% | 22% | inactive | O=C1NC(=S)N/C1=C\c1ccc(Cl)s1
13 | 44% | 18% | inactive | inactive | O=C1NC(=S)S/C1=C\c1cccs1
14 | 38% | inactive | 100% | 17% | O=C1NC(=O)/C(=C/c2ccccc2)N1
15 | 38% | 23% | 72% | 26% | COc1cc(/C=C2\NC(=S)NC2=O)ccc1O
16 | 18% | inactive | inactive | inactive | COc1cccc(/C=C2\NC(=O)NC2=O)c1
17 | 47% | 28% | 43% | inactive | O=C1NC(=S)S/C1=C\c1sccc1Cl

Row | inhibition [1] | inhibition [2] | inhibition [3] | inhibition [4] | SMILES
18 | 15% | inactive | inactive | inactive | O=C1NC(=O)/C(=C/c2ccc(Cl)cc2Cl)N1
19 | 42% | 25% | 51% | 75% | CN(C)c1ccc(/C=C2\NC(=S)NC2=O)cc1
20 | 26% | inactive | inactive | inactive | O=C1NC(=O)/C(=C/c2ccc([N+](=O)[O-])cc2)N1
21 | 45% | 17% | 11% | inactive | C/C(=C1/SC(=S)NC1=O)c1cccs1
22 | 43% | 11% | 13% | 15% | CC(=O)n1cc(/C=C2\NC(=S)NC2=O)c2ccccc21
23 | 20% | 19% | 41% | inactive | O=C1NC(=O)/C(=C/c2ccco2)S1
24 | 24% | 10% | inactive | 10% | COc1ccc(/C=C2\NC(=O)NC2=O)cc1
25 | 54% | 27% | 13% | inactive | O=C1NC(=S)S/C1=C\c1ccc(Cl)s1
26 | 42% | 16% | inactive | inactive | COc1ccc(/C=C2\SC(=S)NC2=O)cc1
27 | 34% | 20% | inactive | inactive | Cn1cc(/C=C2\NC(=O)NC2=O)c2ccccc21
28 | 25% | 15% | inactive | inactive | O=C1NC(=O)/C(=C/c2ccccc2)S1
29 | 28% | 15% | 10% | 18% | COc1ccccc1/C=C1\NC(=S)NC1=O
30 | 33% | 10% | inactive | 15% | C/C(=C1/NC(=S)NC1=O)c1ccc2ccccc2c1
31 | 47% | 21% | 18% | inactive | O=C1NC(=S)S/C1=C\c1cc(Br)cs1
32 | 48% | 16% | inactive | inactive | O=C1NC(=S)N/C1=C\c1cccs1
33 | inactive | 21% | 24% | 14% | C/C(=C1/NC(=S)NC1=O)c1ccccc1

The next lines start with the molecule.

Row | SMILES | inhibition [1] | inhibition [2] | inhibition [3] | inhibition [4]
34 | O=C1NC(=S)N[C@H]1Cc1c[nH]c2ccccc12 | inactive | inactive | 11% | 13%
35 | CCCCC/C=C1\SC(=S)NC1=O | 35% | 18% | 14% | 21%
36 | O=C1NC(=O)[C@H](Cc2ccccc2)N1 | inactive | inactive | inactive | 22%
37 | CCCC/C=C/C1NC(=S)NC1=O (stereo unspecified) | inactive | 10% | 64% | inactive
38 | C/C(=C1/SC(=S)NC1=O)c1ccccc1 | 23% | 19% | 33% | inactive
39 | O=C1NC(=O)/C(=C/c2ccc([N+](=O)[O-])cc2)S1 | inactive | inactive | inactive | 13%
40 | O=C1NC(=O)C(Cc2ccc(O)c(O)c2)N1 (stereo unspecified) | inactive | inactive | 79% | 84%
41 | COc1cc(/C=C2\SC(=S)NC2=O)ccc1O | 42% | 32% | 66% | 12%
42 | Cn1cc(/C=C2\SC(=O)NC2=O)c2ccccc21 | 41% | 25% | inactive | inactive
43 | O=C1NC(=O)/C(=C2\CCOc3ccccc32)S1 | 35% | inactive | inactive | 11%
44 | O=C1NC(=O)/C(=C/c2ccc(Br)s2)S1 | inactive | 19% | 62% | 12%
45 | COc1ccc(/C=C/C=C2\SC(=O)NC2=O)cc1 | 18% | 11% | 13% | inactive
46 | CC(=O)n1cc(/C=C2\SC(=O)NC2=O)c2ccccc21 | 11% | inactive | inactive | inactive
47 | COc1ccccc1/C=C1\SC(=O)NC1=O | 17% | 11% | 25% | 10%
48 | C/C(=C1/SC(=S)NC1=O)c1ccc2ccccc2c1 | 42% | 23% | inactive | inactive
49 | CC(=O)N1C(=S)NC(=O)[C@@H]1CCC(N)=O | inactive | inactive | inactive | 13%
50 | O=C1NC(=O)/C(=C/c2ccc(Cl)s2)S1 | 11% | 29% | 38% | inactive
51 | C/C(=C1/NC(=S)NC1=O)c1ccc(C2CCCCC2)cc1 | 12% | inactive | 13% | 58%
52 | O=C1NC(=O)/C(=C/c2ccc(O)cc2)S1 | 32% | 34% | inactive | inactive
53 | CC(=O)N1C(=S)NC(=O)[C@@H]1Cc1ccc(O)cc1 | inactive | inactive | inactive | inactive
54 | O=C1NC(=O)[C@H](Cc2c[nH]c3ccccc23)N1 | inactive | inactive | inactive | 19%
55 | Cc1ccc(/C=C2\SC(O)=NC2=O)cc1 | 17% | 18% | inactive | inactive
56 | CN(C)c1ccc(/C=C2\SC(=O)NC2=O)cc1 | 20% | 11% | inactive | 13%
57 | O=C1NC(=S)S/C1=C1/CCOc2ccccc21 | 44% | 18% | inactive | inactive
58 | O=C1NC(=S)N[C@H]1Cc1ccccc1 | inactive | inactive | 17% | 12%
59 | CC(=O)N1C(=S)NC(=O)[C@H]1Cc1ccccc1 | inactive | inactive | 15% | inactive
